Active and inactive are the calls of the source. No cut-off for these calls is given here.
Key:
HL-60 [1] = assay: Effect on human HL60 cells assessed as fold change in GDAP1 gene expression at 1.085 uM incubated for 6 hrs by microarray-based method; format: functional
Summary of the method: (§1)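 HL60 cells were treated in triplicate with 1.085 µM or vehicle for 6 h. Total RNA was extracted with on-column DNase treatment and profiled on expression arrays.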

HL-60 [2] = assay: Induction of differentiation in human HL60 cells assessed as increase in CD14 positive cells incubated for 48 hrs by 7-AAD staining-based flow cytometric analysis; format: functional, cell-based
Summary of the method: (§2)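 Vitamin D3 at 100 nM and ATRA at 2 μM served as positive controls. Stained with APC anti-CD11b and PE anti-CD14 for 30 min at 4 °C, then 7-AAD.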

RS4-11 [3] = assay: Effect on human RS4:11 cells assessed as increase in p53 protein expression at 300 nM incubated for 15 to 360 mins by Western blot analysis; format: functional, cell-based
Summary of the method: (§3)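 Leukemia cells (RS4;11, CEM, HL60) treated with 300 nM for 0, 15, 30, 60 and 360 min. Western blotting for β-tubulin and p53, with lamin B1 as loading control and chemiluminescent detection.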

RS4-11 [4] = assay: Induction of DNA damage in human RS4:11 cells assessed as accumulation of cells at G1 phase at 300 nM incubated for 18 hrs in presence of H2AX antibody by immunofluorescent staining based flow cytometric analysis relative to control; format: functional
Summary of the method: (§4)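 RS4;11 cells treated with 300 nM or DMSO vehicle for 18 h, then pulsed with 10 μM BrdU for 1 h. Harvested cells immunostained for BrdU/PI (cell cycle), γH2AX (DNA damage) and PARP (apoptosis). Multicolor flow cytometry gated G1, sub-G2-like, G2/M and sub-G0/G1 populations.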

HL-60 [5] = assay: Effect on human HL60 cells assessed as fold change in USP24 gene expression at 1.085 uM incubated for 6 hrs by microarray-based method; format: functional
Tubulin (Homo sapiens) = Tubulin (Homo sapiens) (UniProt P68371+Q9H4B7+P0DPH7+P68366+Q13509+Q71U36+P04350+Q3ZCM7+P07437+P68363+Q9BQE3+Q6PEY2+Q13885+Q9BVA1+Q9BUF5); assay: Inhibition of tubulin polymerization in human HL60 cells at 300 nM by Western blot analysis; format: cell-based; conditions: TDE = time-dependent effect; summary of the method: as §3
HL-60 [6] = assay: Induction of cell cycle arrest in human HL60 cells assessed as accumulation of cells at G0/G1 phase at EC50 incubated for 18 hrs by PI staining based flow cytometric analysis (reference value: 56.3%); format: functional
HL-60 [7] = assay: Effect on human HL60 cells assessed as fold change in MOB2 gene expression at 1.085 uM incubated for 6 hrs by microarray-based method; format: functional; summary of the method: as §1
RS4-11 [8] = assay: Induction of apoptosis in human RS4:11 cells assessed as accumulation of cells at G1 phase at 300 nM incubated for 18 hrs in presence of PARP antibody by immunofluorescent staining based flow cytometric analysis relative to control; format: functional; summary of the method: as §4
HL-60 [9] = assay: Effect on human HL60 cells assessed as fold change in HOXB-AS3 gene expression at 1.085 uM incubated for 6 hrs by microarray-based method; format: functional; summary of the method: as §1
HL-60 [10] = assay: Effect on human HL60 cells assessed as fold change in MEIOC gene expression at 1.085 uM incubated for 6 hrs by microarray-based method; format: functional; summary of the method: as §1
HL-60 [11] = assay: Effect on human HL60 cells assessed as fold change in FOXJ2 gene expression at 1.085 uM incubated for 6 hrs by microarray-based method; format: functional; summary of the method: as §1
HL-60 [12] = assay: Effect on human HL60 cells assessed as fold change in CEP44 gene expression at 1.085 uM incubated for 6 hrs by microarray-based method; format: functional; summary of the method: as §1
HL-60 [13] = assay: Effect on human HL60 cells assessed as fold change in NMNAT1 gene expression at 1.085 uM incubated for 6 hrs by microarray-based method; format: functional; summary of the method: as §1
CCRF-CEM [14] = assay: Induction of apoptosis in human CEM cells at 300 nM incubated for 18 hrs by Annexin V-FITC/propidium iodide staining-based flow cytometric analysis; format: functional, cell-based
Summary of the method: (§5)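 CEM, HL60 or RS4;11 cells (5×10^5) treated with 300 nM or vehicle for 18 h. Stained with FITC-Annexin V in binding buffer for 15 min at 37 °C, then PI (5 μg/mL) for 3 min. Analyzed by flow cytometry.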

HL-60 [15] = assay: Effect on human HL60 cells assessed as fold change in FBXO25 gene expression at 1.085 uM incubated for 6 hrs by microarray-based method; format: functional; summary of the method: as §1
RS4-11 [16] = assay: Induction of apoptosis in human RS4:11 cells assessed as accumulation of cells at G2 phase at 300 nM incubated for 18 hrs in presence of PARP antibody by immunofluorescent staining based flow cytometric analysis relative to control; format: functional; summary of the method: as §4
HL-60 [17] = assay: Induction of cell cycle arrest in human HL60 cells assessed as accumulation of cells at G0/G1 phase at EC50 incubated for 12 hrs by PI staining based flow cytometric analysis (reference value: 56.3%); format: functional
HL-60 [18] = assay: Induction of differentiation in human HL60 cells assessed as increase in CD11b positive cells at EC50 to EC90 incubated for 24 hrs by 7-AAD staining-based flow cytometric analysis; format: functional, cell-based; summary of the method: as §2
T-cell = assay: Cytotoxicity against phytohemagglutinin and interleukin-2-stimulated T-lymphocytes (unknown origin) up to 100 uM after 48 hrs by MTT assay; format: cell-based
Summary of the method: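 Post-ficoll lymphocytes from healthy donors were grown in RPMI-1640 with 10% FBS and stimulated overnight with phytohemagglutinin (25 µL/mL) plus IL-2 (50 U/mL). They were then exposed to decreasing concentrations for 48 h. Viability was measured by MTT (0.5 mg/ml final, 4 h), with SDS/HCl solubilization and absorbance at 570/620 nm, as survival relative to controls.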

HL-60 [19] = assay: Induction of cell cycle arrest in human HL60 cells assessed as accumulation of cells at sub G0/G1 phase at EC50 incubated for 12 hrs by PI staining based flow cytometric analysis (reference value: 1.67%); format: functional
HL-60 [20] = assay: Antiproliferative activity against human HL60 cells assessed as reduction in cell viability after 48 hrs by MTT assay; conditions: HL-60, 48 h
HL-60 [21] = assay: Effect on human HL60 cells assessed as fold change in NCBP2-AS2 gene expression at 1.085 uM incubated for 6 hrs by microarray-based method; format: functional; summary of the method: as §1
HL-60 [22] = assay: Effect on human HL60 cells assessed as fold change in ITPR3 gene expression at 1.085 uM incubated for 6 hrs by microarray-based method; format: functional; summary of the method: as §1
HL-60 [23] = assay: Effect on human HL60 cells assessed as fold change in RAB39B gene expression at 1.085 uM incubated for 6 hrs by microarray-based method; format: functional; summary of the method: as §1
RS4-11 [24] = assay: Induction of apoptosis in human RS4:11 cells at 300 nM incubated for 18 hrs by Annexin V-FITC/propidium iodide staining-based flow cytometric analysis; format: functional, cell-based; summary of the method: as §5
CCRF-CEM [25] = assay: Antiproliferative activity against human CEM cells incubated for 48 hrs by MTT assay; format: functional, cell-based
Summary of the method: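 Cells grown in RPMI-1640 with 10% FBS, penicillin/streptomycin, 37 °C, 5% CO2. After 48 h of exposure to a dilution series, MTT was added (0.5 mg/ml final) for 4 h. Formazan was dissolved overnight in acidic SDS (10% SDS, 0.01 mol/L HCl) and absorbance read at 570 and 620 nm. Survival was expressed relative to controls, and EC50 was fitted from dose-response curves.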

inhibition (Tubulin (Homo sapiens)): Tde | EC90 (HL-60 [20]): 1000 nM | EC50 (CCRF-CEM [25]): 200 nM
Structure (SMILES): COC(=O)c1[nH]c2cc(OC)ccc2c1-c1ccc(C(F)(F)F)cc1
fold change (FC) (HL-60 [1]): -1.61 | Activity (HL-60 [2]): Dose-dependent effect | Activity (RS4-11 [3]): Active | Activity (RS4-11 [4]): 6.9% | fold change (FC) (HL-60 [5]): 1.74 | Activity (HL-60 [6]): 10.6% | fold change (FC) (HL-60 [7]): -1.79 | Activity (RS4-11 [8]): 7% | fold change (FC) (HL-60 [9]): -1.54 | fold change (FC) (HL-60 [10]): -1.63 | fold change (FC) (HL-60 [11]): 1.62 | fold change (FC) (HL-60 [12]): 1.76 | fold change (FC) (HL-60 [13]): 1.5 | Activity (CCRF-CEM [14]): Active | fold change (FC) (HL-60 [15]): 1.71 | Activity (RS4-11 [16]): 1.5% | Activity (HL-60 [17]): 20.8% | Activity (HL-60 [18]): Active | Activity (T-cell): Non-Toxic | Activity (HL-60 [19]): 12.1% | fold change (FC) (HL-60 [21]): -1.58 | fold change (FC) (HL-60 [22]): 1.57 | fold change (FC) (HL-60 [23]): -1.53 | Activity (RS4-11 [24]): Active

— ChEMBL document CHEMBL4359879, “Synthesis and evaluation of 2-carboxy indole derivatives as potent and selective anti-leukemic agents” (Eur J Med Chem, 2019)
